Source: PubChem BioAssay
Many of the other results were omitted from the sample, so hits are more common in it than they were.
NLRP3 yeast inh – NALP3 inflammasome inhibitors in reconstituted yeast, primary screen, luminescence, uHTS. Yeast reconstituted NLRP3/ASC/caspase-1, beta-gal luminescence, 24 h. inhibition, % at 10 µM. 330,000 tested, 0.39% active. AID 2825, 2010;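 active means inhibition of 50% or more; inactive means inhibition below 50%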
Lmaj promast – Leishmania major promastigote growth inhibition, primary screen; inhibition, % at 10 µM; 200,000 tested, 9% active; Leishmania major promastigotes, resazurin fluorescence viability; in the data active means inhibition above about 50%;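 further: promastigotes grown with compound for 44 hours at 28 °C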
PolyA inh – polyadenylation inhibitors in yeast reporter cells, primary screen, luminescence, S. cerevisiae; S. cerevisiae SKY197-pL101 polyadenylation reporter, beta-gal luminescence; efflux-impaired pdr1/pdr3 knockout yeast; score 100 = 6 SD above DMSO; activity score, % at 12 µM; 300,000 tested, 0.02% active; AID 1875, 2009;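 active means lowest replicate activity score at least 50, where 100 means six control SD above control mean; inconclusive means lowest score under 50 but half or more replicates reach 50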;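 further: yeast exposed to compound for 9 h at 30 °C; higher score means more reporter readthrough which indicates perturbed polyadenylation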
T cruzi inh – inhibitors of intracellular T. cruzi growth, primary screen, luminescence, NIH3T3 host cells; T. cruzi beta-gal in NIH3T3, 90 h; inhibition, % (test concentration not listed); 300,000 tested, 1.4% active; AID 1885, 2009;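 active means mean inhibition across valid replicates above about 55%, limit read from the data; inconclusive means mean below that limit but half or more replicates reach it; inactive means mean below it, under half of replicates reach it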;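 further: signal also drops with host cell toxicity which is not excluded here; higher percent means less beta-gal luminescence so fewer parasites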
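System: Mouse NIH/3T3 fibroblasts infected with β-gal-expressing T. cruzi Tulahuen C4 | Quantity: NIH/3T3 cells, 5,000 per well | Reagent: 5000 reporter trypomastigotes per well | Dosing: Compound pinned at 50 nL/well, DMSO | Schedule: 3 h host attachment, then at least 90 h co-culture | Detection: GalScreen luminescence, 60 min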
Calb FLC – C. albicans growth inhibition with fluconazole, primary screen, CaCi-2 strain, Alamar Blue fluorescence; C. albicans CaCi-2 + fluconazole, 48 h; growth inhibition, % (test concentration not listed); 300,000 tested, 0.57% active; AID 1979, 2009;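 active means growth inhibition above about 58% in most replicates, limit read from the data, passing the limit was not always enough; inconclusive means exactly half the replicates above a set limit; inactive means most replicates below a set limit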;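 further: all wells also contain fluconazole at 8 µg/ml as a sub-toxic cotreatment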
NALP1 yeast inh – NALP1 inflammasome inhibitors in reconstituted yeast, colorimetric, S. cerevisiae, triplicate retest | inhibition, % at 10 µM | S. cerevisiae NALP1/ASC/caspase-1 growth, X-gal OD620, 72 h | 280,000 tested, 0.61% active; in the data active means inhibition mostly above about 24%, no sharp cut-off; inactive means mostly below about 32%
Of the large screens only hits and unclear results are named; the others gave an inactive call.

COc1ccc(/C=N/N2CCN(c3ccc(Cl)cc3)CC2)cc1	none (no result: Lmaj promast)
COC(=O)c1ccc(CN(C(=O)N2CCN(C)CC2)S(=O)(=O)c2ccc(C)cc2)cc1	none (no result: Lmaj promast, NALP1 yeast inh)
Cc1nc2c(O)cccc2cc1CO	NALP1 yeast inh 35.7 (no result: Lmaj promast)
O=C(Nc1ccc(Cl)c(S(=O)(=O)N2CCOCC2)c1)c1ccccc1-c1ccc(C(F)(F)F)cc1	Lmaj promast 99.2
Cc1cc2nc(C)n(CCCNC(=O)Nc3ccc(F)cc3)c2cc1C	Lmaj promast 91
O=C(c1ccccc1)N1CCN(CC2CC=CCC2)CC1 (configuration not stated)	Lmaj promast 70
O=C(O)c1cc(N=Nc2c(O)ccc3ccccc23)cc(C(=O)O)c1	none (no result: NLRP3 yeast inh, PolyA inh, T cruzi inh, Calb FLC)
CCOC(=O)C1(CCOc2ccccc2)CCN(CCCn2cccn2)CC1	Lmaj promast 78.8
O=S(=O)(Nc1cc(Sc2cccc3cccnc23)c(O)c2ccccc12)c1ccccc1	Lmaj promast 100 (no result: NLRP3 yeast inh)
COc1cc(CC(C#N)(CO)c2nc3ccccc3[nH]2)ccc1OC(F)F (configuration not stated)	Lmaj promast 82
COc1cc2c(cc1OC)C1(CCCC1)C(N)=C2C#N	Lmaj promast 99.6 (no result: PolyA inh, T cruzi inh)
Cc1cc(NC(=O)c2cc([N+](=O)[O-])cc([N+](=O)[O-])c2)n(-c2ccccc2)n1	Lmaj promast 89 (no result: NLRP3 yeast inh)
O=C(c1ccccc1F)N1CCN(Cc2ccc3c(c2)OCO3)CC1	none (no result: Lmaj promast)
O=C(N/N=C/c1ccncc1)C1C2CCCCCCC21 (configuration not stated)	none
Cc1cccc(NS(=O)(=O)c2ccc(NC(=O)CN(c3cc([N+](=O)[O-])ccc3C)S(C)(=O)=O)cc2)c1	T cruzi inh 75
COc1ccc2c(-c3cc4ccc(OCc5ccc(F)cc5)cc4oc3=O)cc(=O)oc2c1	Lmaj promast 52 (no result: NLRP3 yeast inh)
CCN(CC)CCn1c(=N)n(CC(O)COc2ccccc2)c2ccccc21 (configuration not stated)	PolyA inh inconclusive (no result: Lmaj promast)
CCOc1ccc(CNC2CCCc3ccccc32)cc1 (configuration not stated)	Lmaj promast 69.7
O=C(Nc1ccccc1Cl)C1CCCN(c2ncnc3c2nc2n3CCCCC2)C1 (configuration not stated)	none (no result: Lmaj promast)
COC(=O)C(C(=O)NCC1CCCO1)C1CCCC1 (configuration not stated)	none
CN(CC(=O)Nc1ccccc1Cl)CC(=O)Nc1cccc2ccccc12	none (no result: Lmaj promast, PolyA inh, T cruzi inh, Calb FLC, NALP1 yeast inh)
O=C(c1ccccc1F)N(NC(=O)C(O)(c1ccccc1)c1ccccc1)c1ccccc1	none
CCOC(=O)C1=C(CSCC(=O)OC)NC(=O)NC1c1cc(C)ccc1C (configuration not stated)	none
OC(COc1cccc2ccccc12)CN1CCN(c2ccc(Cl)cc2)CC1 (configuration not stated)	none (no result: Lmaj promast)
Fc1ccc(-n2c(Cc3ccccc3)nnc2SCc2nc(-c3cccs3)no2)cc1	Lmaj promast 99.0
COc1ccc(/C=C(\NC(=O)c2ccccc2)C(=O)OCC2CCCN3CCCCC23)cc1OC (configuration not stated)	Lmaj promast 73
CCOC(=O)c1c(CSc2ccc(CC)cc2)oc2ccc(O)c(CN(C)C)c12	T cruzi inh 62.5 (no result: Lmaj promast)
c1ccc2c(c1)OCC(CNCC1COc3ccccc3O1)O2 (configuration not stated)	none (no result: Lmaj promast)
Nn1c(SCc2ccc(C(=O)O)cc2)nnc1-c1ccc(Cl)cc1Cl	none (no result: Lmaj promast)
Clc1ccc(NCc2cccnc2)c(Cl)c1	none (no result: Lmaj promast)
CC(=O)O[C@]1(C(C)=O)CC[C@H]2[C@@H]3C=C(Cl)C4=CC(=O)CC[C@]4(C)[C@H]3CC[C@@]21C	Lmaj promast 68 (no result: Calb FLC)
CCC(C)N(C(=O)COC(=O)C1CCN(S(=O)(=O)c2ccc(C)c(C)c2)CC1)C1CCS(=O)(=O)C1 (configuration not stated)	none (no result: Lmaj promast, NALP1 yeast inh)
N#CCCN(CCC#N)S(=O)(=O)c1ccc(C(=O)Nc2nc(-c3ccccc3)c(C(=O)c3ccccc3)s2)cc1	none (no result: Lmaj promast, NALP1 yeast inh)
O=C(Nc1cccn(Cc2cccc(F)c2)c1=O)NC1CCCCC1	Lmaj promast 83
O=C(CCN1CCOCC1)c1ccc(Br)cc1	none
CC1CN(CCOc2ccccc2C(C)C)CC(C)O1 (configuration not stated)	none (no result: Lmaj promast)
COc1ccc(N2CCN(C(=O)COC(=O)c3ccc(-n4nc(C)cc4C)cc3)CC2)cc1	none (no result: Lmaj promast, PolyA inh, T cruzi inh, Calb FLC, NALP1 yeast inh)
CCCCCOc1ccc(CSC(=N)N)cc1[N+](=O)[O-]	Lmaj promast 100
Cc1ccc(-c2nnc(NC(=O)c3ccc([N+](=O)[O-])o3)o2)c(C)c1	Calb FLC 85 (no result: Lmaj promast, NALP1 yeast inh)
O=C(C1=C[C@H](c2ccc(C(F)(F)F)cc2)C[C@H](OCCCCO)O1)N1CCN(Cc2ccc3c(c2)OCO3)CC1	Lmaj promast 94.5
CCc1c(C)c(C#N)c2nc3ccccc3n2c1N(C)C	none (no result: PolyA inh, T cruzi inh, Calb FLC)
C/C(=N\O)c1noc(C)c1C(=O)Nc1nccs1	none (no result: Lmaj promast)
Cc1cccc(NC(=O)CN(CC2CCCO2)C(=O)c2oc3ccccc3c2C)c1C (configuration not stated)	none (no result: Lmaj promast, PolyA inh, T cruzi inh, Calb FLC, NALP1 yeast inh)
OC(COc1ccccc1)CN1CCCCCC1 (configuration not stated)	none
CCCCN1Cc2c(nc3cc(-c4ccco4)[nH]n3c2=O)C1=O	none (no result: Lmaj promast)
CCN1CCCC1CNS(=O)(=O)c1ccc(Cl)c(C(F)(F)F)c1 (configuration not stated)	Lmaj promast 81
COc1ccc(C(=O)NCCN2CCOCC2)c(OC)c1OC	Calb FLC 70.2
C=CCn1c(SCc2csc(-c3ccc(Cl)cc3)n2)nnc1-c1ccccc1OC	Lmaj promast 70
COc1ccc(S(=O)(=O)NCC(c2cccnc2)N2CCN(c3ccccc3OC)CC2)cc1C (configuration not stated)	Lmaj promast 98 (no result: NLRP3 yeast inh, PolyA inh, T cruzi inh, Calb FLC)
CCOc1cccc2sc(N3CCN(C(=O)c4ccc5ncsc5c4)CC3)nc12	none (no result: Lmaj promast, NALP1 yeast inh)
CCCCOc1ccccc1C(=O)NNC(=S)NC(=O)c1ccccc1[N+](=O)[O-]	Calb FLC 103 (no result: Lmaj promast)
Cc1ccccc1OCCCCN1CCCCC1	none (no result: Lmaj promast)
O=C(Nc1ccc2c(c1)OCCO2)c1ccco1	none
O=c1ccc(N=Nc2ccccc2)ccc1O	Calb FLC 101 (no result: NLRP3 yeast inh, Lmaj promast)
